The test system of experiment [1] is Aorta. Description: Vasodilatory activity in Sprague-Dawley rat aortic rings with endothelium assessed as inhibition of phenylephrine-induced vasoconstriction relative to phenylephrine. It is filed as functional. In short, it runs like this: (§1)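 Endothelium-intact aortic rings from male Sprague-Dawley rats (4–6 months, ~250 g) were equilibrated for ≥1 h and then contracted isometrically with phenylephrine. Once tone stabilized (~20 min), compound was added cumulatively at 15–20 min intervals until relaxation reached steady state, with vehicle-only tissues run in parallel. Emax was taken as % of the PE contraction, and EC50 came from nonlinear regression of the concentration-response curve.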

Experiment [2] concerns Aorta. Description: Vasodilatory activity in Sprague-Dawley rat aortic rings with endothelium assessed as inhibition of phenylephrine-induced vasoconstriction. The format is functional, tissue-based. In a few lines: as §1

For orientation: Emax means the greatest response seen or fitted, relative to the assay's reference. A word on the EC50: it is the concentration needed to bring the measured effect to its halfway point.

The structures appear in SMILES notation.

Consider `O=C(/C=C/c1ccc2c(c1)OCO2)c1c(O)cc(O)cc1OCCO[N+](=O)[O-]`, for which the Emax with Aorta [1] was found to be 103%. Moreover, in the experiment on Aorta [2], the Activity entry was “Dose-dependent effect” and the EC50 worked out at 13.4 µM.

For `Cc1no[n+]([O-])c1COc1cc(O)cc(O)c1C(=O)/C=C/c1ccc2c(c1)OCO2`, the Emax in the experiment on Aorta [1] worked out at 100%. In the experiment with Aorta [2], the Activity result is “Dose-dependent effect” and the EC50 is 8.9 µM.

As to `Cc1c(COc2cc(O)c(C(=O)/C=C/c3ccc4c(c3)OCO4)c(OCCO[N+](=O)[O-])c2)no[n+]1[O-]`, the maximal response (Emax) in the experiment with Aorta [1] amounted to 96%. Further, in the experiment on Aorta [2], the Activity entry was “Dose-dependent effect” and the EC50 stood at 9.4 µM.

On to `COC(=O)C1=C(C)NC(C)=C(C(=O)OCCOc2cc(O)cc(O)c2C(=O)/C=C/c2ccc3c(c2)OCO3)C1c1cccc([N+](=O)[O-])c1` (configuration not stated), for which the Emax with Aorta [1] worked out at 98.6%. For the same compound, in the experiment with Aorta [2], the Activity result is “Dose-dependent effect” and the EC50 was 9.3 µM.

For `COC(=O)C1=C(C)NC(C)=C(C(=O)OCCOc2cc(O)ccc2C(=O)/C=C/c2ccc3c(c2)OCO3)C1c1cccc([N+](=O)[O-])c1` (configuration not stated), the Emax in the experiment on Aorta [1] worked out at 103%. Moreover, in the experiment on Aorta [2], the Activity entry was “Dose-dependent effect” and the EC50 came out at 9.7 µM.

Turning to `O=C(/C=C/c1ccc2c(c1)OCO2)c1c(OCCO[N+](=O)[O-])cc(OCCO[N+](=O)[O-])cc1OCCO[N+](=O)[O-]`, the Emax with Aorta [1] turned out to be 104%. Moreover, in the experiment with Aorta [2], the Activity result is “Dose-dependent effect” and the EC50 is 8.4 µM.

Consider `Cc1c(COc2cc(O)cc(O)c2C(=O)/C=C/c2ccc3c(c2)OCO3)no[n+]1[O-]`, for which the maximum response (Emax) in the experiment with Aorta [1] is 95.7%. In addition, in the experiment on Aorta [2], the Activity entry was “Dose-dependent effect” and the EC50 amounted to 12.1 µM.

Regarding `COC(=O)C1=C(C)NC(C)=C(C(=O)OCCOc2cc(O)cc(O)c2C(=O)/C=C/c2cccc(Br)c2)C1c1cccc([N+](=O)[O-])c1` (configuration not stated), in the experiment on Aorta [1], the Emax amounted to 102%. In the experiment with Aorta [2], the Activity entry was “Dose-dependent effect” and the EC50 amounted to 6.4 µM.

For the compound `COC(=O)C1=C(C)NC(C)=C(C(=O)OCCOc2cc(O)cc(O)c2C(=O)/C=C/c2ccc(O)cc2)C1c1cccc([N+](=O)[O-])c1` (configuration not stated), the Emax in the experiment on Aorta [1] was found to be 104%. In the experiment on Aorta [2], the Activity result was “Dose-dependent effect” and the EC50 amounted to 2.9 µM.

The record behind these values is ChEMBL document CHEMBL1240426, “Synthesis and biological evaluation of novel hybrid chalcone derivatives as vasorelaxant agents” (Eur J Med Chem, 2010).
